Data: ChEMBL document CHEMBL2424551, “Synthesis, in vitro evaluation and molecular modelling of naphthalimide analogue as anticancer agents” (2013)
Activity calls are given as the source filed them. The calls are words filed in the database; no cut-off is given here.

Tests used:
Format in all cases: functional
KM12 = experiment: Growth inhibition of human KM12 cells at 10 uM after 48 hrs by SRB assay; details: KM12, 48 h, read-out: GI
How it was run: (§1)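 Cells grown in RPMI 1640 with 5% FBS and 2 mM L-glutamine, plated at 5000–40,000 cells/well by doubling time and preincubated 24 h (37 °C, 5% CO2); a time-zero plate is TCA-fixed. Single dose added, then 48 h incubation. Fixed with cold TCA, stained with 0.4% SRB, dye solubilized in 10 mM Tris base, absorbance at 515 nm; percent growth vs time-zero and untreated control.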

MDA-MB-435 = experiment: Growth inhibition of human MDA-MB-435 cells at 10 uM after 48 hrs by SRB assay; details: MDA-MB-435, 48 h, read-out: GI; how it was run: as §1
OVCAR-5 = experiment: Growth inhibition of human OVCAR5 cells at 10 uM after 48 hrs by SRB assay; details: OVCAR-5, 48 h, read-out: GI; how it was run: as §1
[1] = Cytotoxicity against human renal cancer cells after 48 hrs by SRB assay; details: Cancer cell lines; for CC50: read-out: LC50 (the source's name)
How it was run: (§2)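 Five-concentration screen (10-fold or ½-log serial dilutions) on the 60-line panel. Cells grown in RPMI 1640 with 5% FBS and 2 mM L-glutamine, plated at 5000–40,000/well by doubling time, preincubated 24 h at 37 °C, 5% CO2, then exposed 48 h. Time-zero plates TCA-fixed. SRB stain, Tris-solubilized, A515. GI50, TGI and LC50 derived from Tz, C and Ti.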

[2] = Cytotoxicity against human ovarian cancer cells after 48 hrs by SRB assay; details: Cancer cell lines; for CC50: read-out: LC50 (the source's name); how it was run: as §2
U-251 = experiment: Growth inhibition of human U251 cells at 10 uM after 48 hrs by SRB assay; details: U-251, 48 h, read-out: GI
How it was run: (§3)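 NCI 60-cell-line screen with a single 10 µM dose. Cells are grown in RPMI 1640 with 5% FBS and 2 mM L-glutamine, plated at 5000–40,000 cells/well according to doubling time, and preincubated 24 h at 37 °C, 5% CO2; time-zero plates are TCA-fixed at that point. Drug exposure is 48 h. Adherent cells are fixed with cold TCA, stained with 0.4% SRB in 1% acetic acid and read at 515 nm. Percent growth is calculated relative to time-zero and untreated controls and reported as GI%.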

[3] = Cytotoxicity against human leukemia cells after 48 hrs by SRB assay; details: Leukemia cell; how it was run: as §2
[4] = Cytotoxicity against human breast cancer cells after 48 hrs by SRB assay; details: Cancer cell lines; how it was run: as §2
SN12C = experiment: Growth inhibition of human SN12C cells at 10 uM after 48 hrs by SRB assay; details: read-out: GI; how it was run: as §3
LOX IMVI = experiment: Growth inhibition of human LOXIMVI cells at 10 uM after 48 hrs by SRB assay; details: read-out: GI; how it was run: as §1
T47D = experiment: Growth inhibition of human T47D cells at 10 uM after 48 hrs by SRB assay; details: read-out: GI; how it was run: as §3
SW-620 = experiment: Growth inhibition of human SW620 cells at 10 uM after 48 hrs by SRB assay; details: SW-620, 48 h, read-out: GI; how it was run: as §3
[5] = Cytotoxicity against human colon cancer cells after 48 hrs by SRB assay; details: Cancer cell lines; for CC50: read-out: LC50 (the source's name); how it was run: as §2
TK-10 = experiment: Growth inhibition of human TK10 cells at 10 uM after 48 hrs by SRB assay; details: TK-10, 48 h, read-out: GI; how it was run: as §3
HT-29 = experiment: Growth inhibition of human HT-29 cells at 10 uM after 48 hrs by SRB assay; details: HT-29, 48 h, read-out: GI; how it was run: as §1
[6] = Cytotoxicity against human CNS cancer cells after 48 hrs by SRB assay; details: Cancer cell lines; for CC50: read-out: LC50 (the source's name); how it was run: as §2
HOP-62 = experiment: Growth inhibition of human HOP62 cells at 10 uM after 48 hrs by SRB assay; details: HOP-62, 48 h, read-out: GI; how it was run: as §1
[7] = Cytotoxicity against human melanoma cells after 48 hrs by SRB assay; details: Melanoma cell; how it was run: as §2
HCT-116 = experiment: Growth inhibition of human HCT116 cells at 10 uM after 48 hrs by SRB assay; details: HCT-116, 48 h, read-out: GI; how it was run: as §1
MCF7 = experiment: Growth inhibition of human MCF7 cells at 10 uM after 48 hrs by SRB assay; details: MCF7, 48 h, read-out: GI; how it was run: as §1
BT-549 = experiment: Growth inhibition of human BT549 cells at 10 uM after 48 hrs by SRB assay; details: BT-549, 48 h, read-out: GI; how it was run: as §1
Malme-3M = experiment: Growth inhibition of human MALME-3M cells at 10 uM after 48 hrs by SRB assay; details: read-out: GI; how it was run: as §1
[8] = Cytotoxicity against human non-small cell lung cancer cells after 48 hrs by SRB assay; details: Cancer cell lines; how it was run: as §2
SNB-19 = experiment: Growth inhibition of human SNB19 cells at 10 uM after 48 hrs by SRB assay; details: SNB-19, 48 h, read-out: GI; how it was run: as §3
NCI-H460 = experiment: Growth inhibition of human NCI-H460 cells at 10 uM after 48 hrs by SRB assay; details: NCI-H460, 48 h, read-out: GI; how it was run: as §1
NCI-H522 = experiment: Growth inhibition of human NCI-H522 cells at 10 uM after 48 hrs by SRB assay; details: NCI-H522, 48 h, read-out: GI; how it was run: as §1
Hs-578T = experiment: Growth inhibition of human Hs578T cells at 10 uM after 48 hrs by SRB assay; how it was run: as §1
[9] = Cytotoxicity against human prostate cancer cells after 48 hrs by SRB assay; details: Cancer cell lines; how it was run: as §2
[10] = Growth inhibition of human EKVX cells at 10 uM after 48 hrs by SRB assay; details: read-out: GI; how it was run: as §1
SK-MEL-5 = experiment: Growth inhibition of human SK-MEL-5 cells at 10 uM after 48 hrs by SRB assay; details: SK-MEL-5, 48 h, read-out: GI; how it was run: as §1
786-0 = experiment: Growth inhibition of human 786-0 cells at 10 uM after 48 hrs by SRB assay; details: 786-0, 48 h, read-out: GI; how it was run: as §1
HL-60(TB) = experiment: Growth inhibition of human HL-60(TB) cells at 10 uM after 48 hrs by SRB assay; details: HL-60, 48 h, read-out: GI
How it was run: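 Single-concentration pass across the 60-line panel in RPMI 1640 with 5% FBS. Cells preincubated 24 h, then exposed 48 h at 37 °C, 5% CO2. Read by SRB staining with absorbance at 515 nm. Percent growth is taken relative to time-zero and untreated controls and reported as percent growth inhibition (GI %).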

OVCAR-8 = experiment: Growth inhibition of human OVCAR8 cells at 10 uM after 48 hrs by SRB assay; details: OVCAR-8, 48 h, read-out: GI; how it was run: as §1
[11] = read-out: LC50 (the source's name)

## O=c1[nH]cc(F)c(=O)[nH]1 [FLUOROURACIL]
KM12
  inhibition of growth at 10 µM: 40.7%
MDA-MB-435
  inhibition of growth at 10 µM: 36.6%
OVCAR-5
  inhibition of growth at 10 µM: 44.3%
[1]
  GI50: 45.6 µM
  TGI: > 100 µM
  CC50: > 100 µM
[2]
  GI50: 61.4 µM
  TGI: > 100 µM
  CC50: > 100 µM
U-251
  inhibition of growth at 10 µM: 50.3%
[3]
  GI50: 1.51 µM
  TGI: > 100 µM
[4]
  GI50: 76.4 µM
  TGI: > 100 µM
SN12C
  inhibition of growth at 10 µM: 54%
LOX IMVI
  inhibition of growth at 10 µM: 30.4%
T47D
  inhibition of growth at 10 µM: 56.7%
SW-620
  inhibition of growth at 10 µM: 50.1%
[5]
  GI50: 8.4 µM
  TGI: > 100 µM
  CC50: > 100 µM
TK-10
  inhibition of growth at 10 µM: 66.9%
HT-29
  inhibition of growth at 10 µM: 27.1%
[6]
  GI50: 72.1 µM
  TGI: > 100 µM
  CC50: > 100 µM
HOP-62
  inhibition of growth at 10 µM: 47.8%
[7]
  GI50: 70.6 µM
  TGI: > 100 µM
HCT-116
  inhibition of growth at 10 µM: 17.8%
MCF7
  inhibition of growth at 10 µM: 11.5%
BT-549
  inhibition of growth at 10 µM: 37.8%
Malme-3M
  inhibition of growth at 10 µM: 58.2%
[8]
  GI50: > 100 µM
  TGI: > 100 µM
SNB-19
  inhibition of growth at 10 µM: 65.9%
NCI-H460
  inhibition of growth at 10 µM: 13%
NCI-H522
  inhibition of growth at 10 µM: 58%
Hs-578T
  growth inhibition (GI): Active
[9]
  GI50: 22.7 µM
  TGI: > 100 µM
[10]
  inhibition of growth at 10 µM: 58.4%
SK-MEL-5
  inhibition of growth at 10 µM: 33.7%
786-0
  inhibition of growth at 10 µM: 48.7%
HL-60(TB)
  inhibition of growth at 10 µM: 47.9%

## Nc1ccc(Sc2ccc3c4c2cccc4c(=O)n2c4ccccc4nc32)cc1
KM12
  inhibition of growth at 10 µM: 26.4%
MDA-MB-435
  inhibition of growth at 10 µM: < 20%
OVCAR-5
  inhibition of growth at 10 µM: < 20%
[1]
  GI50: 3.3 µM
  TGI: 15.4 µM
  CC50: 88.9 µM
[2]
  GI50: 6.97 µM
  TGI: 37.4 µM
  CC50: 97.9 µM
U-251
  inhibition of growth at 10 µM: 60.1%
[3]
  GI50: 2.9 µM
  TGI: 44.5 µM
[3]; [11]
  CC50: > 100 µM
[4]
  GI50: 5.2 µM
  TGI: 46 µM
[4]; [11]
  CC50: > 100 µM
SN12C
  inhibition of growth at 10 µM: 80.8%
LOX IMVI
  inhibition of growth at 10 µM: 70.8%
T47D
  inhibition of growth at 10 µM: 60.4%
SW-620
  inhibition of growth at 10 µM: 53.8%
[5]
  GI50: 6.58 µM
  TGI: 60.8 µM
  CC50: 98.8 µM
TK-10
  inhibition of growth at 10 µM: 21.4%
HT-29
  inhibition of growth at 10 µM: 33.3%
[6]
  GI50: 4.09 µM
  TGI: 45.4 µM
  CC50: 94 µM
HOP-62
  inhibition of growth at 10 µM: 48.8%
[7]
  GI50: 6.93 µM
  LC50: 83.9 µM
  TGI: 35.1 µM
HCT-116
  inhibition of growth at 10 µM: 53.2%
MCF7
  inhibition of growth at 10 µM: 76.4%
BT-549
  inhibition of growth at 10 µM: 40.9%
Malme-3M
  inhibition of growth at 10 µM: 66%
[8]
  GI50: 3.94 µM
  TGI: 32.5 µM
SNB-19
  inhibition of growth at 10 µM: 53.7%
NCI-H460
  inhibition of growth at 10 µM: 90.5%
NCI-H522
  inhibition of growth at 10 µM: 40%
Hs-578T; read-out: GI
  inhibition of growth at 10 µM: 40.4%
OVCAR-8
  inhibition of growth at 10 µM: 50%
[9]
  GI50: 3.23 µM
  TGI: 17.9 µM
SK-MEL-5
  inhibition of growth at 10 µM: 60.6%
786-0
  inhibition of growth at 10 µM: 62.7%
HL-60(TB)
  inhibition of growth at 10 µM: 81.8%
